APJ antagonist = APJ receptor antagonism | CHO-K1 APJ beta-arrestin complementation, luminescence | AID 2521 | actives 0.32% (n = 330,000) | inhibition, % at 20 µM | P35414;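 active means inhibition above about 40% at 20 µM, limit read from the data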;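 further: cells challenged with 10 nM apelin-13 agonist together with compound; plate controls were apelin-13 plus DMSO wells for no effect and DMSO wells lacking apelin-13 for full effect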
EBI2 block = EBI2 (human) antagonism; EBI2 beta-arrestin recruitment, luminescence, 7a,25-OHC stimulated; actives 0.81% (n = 360,000); P32249; inhibition, % at 5 µM; AID 651636; in the data active means inhibition above about 38%;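 further: enzyme fragment complementation signal reports receptor beta-arrestin coupling in cells; 0% = agonist plus DMSO wells and 100% = wells without agonist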
Target sequence (P32249 whole entry, looked up, the tested form may be a part): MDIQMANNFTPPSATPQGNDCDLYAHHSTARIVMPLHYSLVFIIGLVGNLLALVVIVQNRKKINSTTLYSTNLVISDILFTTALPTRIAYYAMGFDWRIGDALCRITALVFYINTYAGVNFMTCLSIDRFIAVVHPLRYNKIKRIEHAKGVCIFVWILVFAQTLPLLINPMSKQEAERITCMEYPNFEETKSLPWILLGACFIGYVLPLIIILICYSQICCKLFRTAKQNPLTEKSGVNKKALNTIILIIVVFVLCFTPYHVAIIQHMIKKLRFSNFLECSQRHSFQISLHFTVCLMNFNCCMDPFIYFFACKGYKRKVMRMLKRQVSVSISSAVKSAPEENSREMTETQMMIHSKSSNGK
CCR6 antagonist = blocks CCL20-driven beta-arrestin recruitment at human CCR6 | actives 0.49% (n = 340,000) | P51684 | inhibition, % at 20 µM | CHO-K1 CCR6 PathHunter beta-arrestin, luminescence, CCL20-stimulated | AID 493098;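 active means compounds whose inhibition of the agonist-driven luminescence signal at 20 µM reaches about 50%, limit read from the data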;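 further: cells stimulated with CCL20 at 14 nM final; plate controls were DMSO with CCL20 for no effect and DMSO without agonist for full effect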
Target sequence (P51684 whole entry, looked up): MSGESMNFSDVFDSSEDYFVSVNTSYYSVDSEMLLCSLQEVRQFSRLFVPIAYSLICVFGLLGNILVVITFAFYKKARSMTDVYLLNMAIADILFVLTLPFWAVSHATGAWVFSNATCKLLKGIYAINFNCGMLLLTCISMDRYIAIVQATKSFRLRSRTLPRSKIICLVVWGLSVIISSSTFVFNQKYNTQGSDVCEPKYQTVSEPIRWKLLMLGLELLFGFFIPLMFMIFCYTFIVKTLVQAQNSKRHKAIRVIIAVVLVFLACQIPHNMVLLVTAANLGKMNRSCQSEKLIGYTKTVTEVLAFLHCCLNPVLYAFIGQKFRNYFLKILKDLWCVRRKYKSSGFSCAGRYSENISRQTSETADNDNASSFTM
APJ ag = agonists of human APJ apelin receptor; activation, % at 20 µM; CHO-K1 APJ PathHunter beta-arrestin, luminescence; 0% DMSO wells, 100% apelin; P35414; actives 0.11% (n = 330,000);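 active means activation more than six SD over the plate average, tested at 20 µM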;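 further: 0% = DMSO alone and 100% = apelin-13 at 10 nM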
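Assay system – PathHunter CHO-K1 APJ (AGTRL-1) beta-arrestin reporter cells · Compound – one dose, 20 µM compound, 1% DMSO · Timing – compound 90 min 25 °C, reagent 1 h · Measured by – luminescence from split beta-galactosidase complementation, Galacton Star/Emerald II substrate · Measure – beta-arrestin recruitment to APJ as agonist activity, luminescent signal · Benchmarks – DMSO vs Apelin-13 10 nM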
CXCR6 inh = blocks human CXCR6 beta-arrestin recruitment | O00574 | CHO-K1 PathHunter CXCR6 beta-arrestin, luminescence | inhibition, % at 20 µM | actives 0.36% (n = 360,000); in the data active means inhibition above about 34%, passing the limit was not always enough;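 further: antagonist mode with CXCL16 agonist at 10 nM final; 0% = 10 nM CXCL16 with DMSO and 100% = unstimulated wells without agonist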
An asterisk follows results filed as active; . = no result given. Compounds with a hit are over-represented: about 1.5% of the library has one in this group of screens.

SMILES | APJ antagonist | EBI2 block | CCR6 antagonist | APJ ag | CXCR6 inh
O=C(C(Br)=Cc1ccccc1)c1ccccc1 | . | 69.3* | 69.4* | . | 47.5*
COc1ccc(NC(=O)CN2CCN(S(=O)(=O)c3ccc(Cl)cc3)CC2)cc1Cl | -15.3 | 37.8* | 9.6 | 2.4 | -8.5
CC(=Cc1ccccc1)C(=O)c1ccccc1 | . | -7.9 | . | . | -3.9
CCOc1cc(/C=C2\SC(=S)N(NC(=O)c3cccnc3)C2=O)ccc1O | 44.1* | 11.9 | 42.8 | -9.1 | 37.3
C=CCN1C(=O)/C(=C2/Sc3ccccc3N2C)SC1=Nc1c(C)n[nH]c1C | -22.2 | 20.3 | -18.2 | -4.6 | 1.8
CCCCCCSc1ccc([C@H]2N[C@@](Cc3ccccc3)(C(=O)OC)[C@H]3C(=O)N(C)C(=O)[C@@H]23)cc1 | 6.7 | 22.0 | 4.3 | -0.9 | 17.7
Nc1c(Cl)cc2c(c1Oc1ccccc1)C(=O)c1ccccc1C2=O | 5.9 | 10.5 | 22.1 | 2.0 | 37.8*
O=C1/C(=C/c2ccc(O)cc2)SC(=S)N1Cc1cccnc1 | 46.8* | 30.6 | 45.1 | -7.8 | 19.8
CCCCn1c(NC(=O)c2ccc(F)cc2)c(C#N)c2nc3ccccc3nc21 | 56.1* | . | . | -9.4 | .
COc1cc(/C=C2\SC(=S)N(NC(=O)c3ccncc3)C2=O)ccc1O | 34.4 | 13.1 | 53.1* | -6.2 | 33.7
Cc1cccc(CS(=O)(=O)c2nnc([C@H](Cc3ccccc3)NC(=O)OC(C)(C)C)o2)c1 | 14.4 | 20.0 | 90.7* | -0.4 | 61.1*
FC(F)(F)c1cc(C(F)(F)F)c2ccc(N/N=C/c3ccccc3)nc2n1 | -12.4 | 20.3 | -6.5 | 0.8 | -4.6
CC(C)c1ccc(/C=C/C(=O)N2CCOCC2)cc1 | 2.4 | 29.6 | 13.4 | -2.8 | -5.5
CCOc1ccc(-c2nc(-c3cccnc3)no2)cc1 | -7.6 | -6.5 | 1.9 | 4.8 | -3.6
CN(C)/C=C1\C(=O)NN=C1C(F)(F)F | 13.3 | -3.7 | 1.4 | -4.0 | -7.2
COc1ccc(OCC(O)CNC(C)c2ccccc2)cc1 (stereo not drawn) | -6.1 | 22.1 | -3.4 | 0.1 | -2.8
CN(C)c1cccc2c1c(NC(=O)Nc1ccc(Cl)cc1Cl)nn2C | -38.7 | 21.6 | -1.6 | 6.6 | 1.5
O=c1oc(-c2ccccc2F)nc2c1cnn2-c1ccccc1 | 19.2 | 19.6 | 51.9* | -3.2 | 38.2
Cc1ccc(-n2sc3ccccc3c2=O)cc1 | -33.0 | 10.4 | 51.5* | 0.6 | -0.4
C/C(CCC(C)C)=N\Nc1cc(C)c2ccccc2n1 | 42.8* | -1.5 | 55.7* | 0.3 | 35.3
CCN(CC)S(=O)(=O)c1cccc(NC(=O)CN2C(=O)c3ccc([N+](=O)[O-])cc3C2=O)c1 | -5.1 | -6.2 | 16.9 | 0.3 | -7.2
CCCOc1ccc(-c2c(C(=O)N/N=C/c3ccsc3)nnn2-c2nonc2N)cc1 | -16.7 | 6.0 | 11.7 | 0.8 | 10.4
C=CCc1cccc(/C=N/NC(=O)C(C)Nc2cccc(C)c2)c1O (stereo not drawn) | 2.7 | 39.6* | -7.8 | -3.6 | 2.4
COc1cc(/C=C2\SC(=S)N(NS(=O)(=O)c3ccc(C)cc3)C2=O)ccc1O | 36.0 | 13.0 | 49.6 | -7.3 | 37.2*
Cn1c(=O)c2c(nc(NCCCN3CCOCC3)n2Cc2ccc(Cl)cc2)n(C)c1=O | 15.7 | -0.7 | -6.0 | -1.7 | 5.6
SMILES | APJ antagonist | EBI2 block | CCR6 antagonist | APJ ag | CXCR6 inh
O=C1Nc2ccc(Br)cc2C1=C1CCCCC1 | -4.5 | -8.8 | -4.4 | 1.3 | -2.0
CCCCN1C(=O)C(=Nc2cccc3cnccc23)c2ccccc21 | 5.2 | 21.1 | 56.5* | -6.2 | 23.2
COc1cc(OC)c(-c2c3cc(O)c(=O)cc-3oc3cc(O)c(O)cc23)cc1OC | 29.5 | 1.0 | 64.3* | -5.9 | 32.0
C=CCOC(=O)C(C#N)c1nc2ccccc2nc1N1CCN(c2ccccc2OC)CC1 (stereo not drawn) | 12.5 | 24.2 | 52.4* | -2.3 | 13.8
CCOc1ccc2oc(C(=O)N3CCN(c4ccccn4)CC3)c(C)c2c1 | 8.7 | 62.8* | 8.3 | 3.5 | -2.1
Oc1cccc(CN2CCN(c3ncc(Cc4ccccc4)cn3)CC2)c1 | . | -4.8 | . | . | .
CCC1(CC)Cc2ccccc2-c2nc(NN)[nH]c(=O)c21 | 13.9 | 2.9 | 50.2* | -7.0 | 29.2
Cc1ccc(C(=O)COC(=O)CN2C(=O)C3C4CCC(C4)C3C2=O)cc1C (stereo not drawn) | 8.5 | 4.5 | -5.5 | -7.0 | 0.4
Cc1cc(C(=O)OCC(=O)c2ccc(Cl)c([N+](=O)[O-])c2)c2cccc(C)c2n1 | 10.7 | 3.2 | 44.5 | -5.2 | 26.2
COc1ccc(OC)c2c1C(=O)C(Cl)=C(Cl)C2=O | 27.4 | 20.6 | 105.0* | -2.9 | 102.1*
CCOC(=O)CN(C(=O)CSc1nnc(COc2ccc(OC)cc2)n1C)c1ccccc1 | 5.0 | 51.9* | 21.8 | -3.1 | -17.4
Cc1ncc([N+](=O)[O-])n1Cc1ccccc1 | -3.2 | -11.8 | 2.5 | -6.5 | 4.8
O=C(c1ccccc1)c1cc(Cl)ccc1N1C(=O)C=CC1=O | . | -6.6 | 106.2* | . | 61.3*
CC(=O)c1cccc(NC(=S)NC(=O)c2cncc(Br)c2)c1 | 28.2 | 3.8 | 56.0* | -7.9 | 28.1
O=C(CN1CCN(S(=O)(=O)c2ccc(Br)cc2)CC1)Nc1ccc(F)cc1 | -23.9 | 3.3 | -0.1 | -3.9 | 3.4
O=C(N/N=C1\SCC(=O)N1CCc1ccccc1)c1cccs1 | -11.0 | 0.1 | 4.6 | -2.6 | -3.6
CCOC(=O)N1CCN(C(=O)COc2ccc(S(=O)(=O)NCc3ccccc3)cc2)CC1 | -14.5 | 15.7 | 5.1 | -2.7 | -1.7
CCSC1(SCC)N=C(N)C2(C#N)C(c3ccc(F)cc3)C12C#N (stereo not drawn) | 17.3 | -15.2 | 37.0 | -3.7 | 66.6*
Cc1c(C(=O)NCCNc2ncc(C(F)(F)F)cc2Cl)cccc1[N+](=O)[O-] | -5.2 | 9.9 | 24.1 | -1.3 | 0.5
Cc1cc(NCc2ccccc2)nc2ccccc12 | 14.4 | 2.7 | 8.1 | -1.1 | -5.9
COc1ccc(C)cc1N(CC(=O)Nc1ccc(S(=O)(=O)N2CCCC2)cc1)S(C)(=O)=O | -6.9 | -2.8 | -0.5 | 3.6 | -0.6
O=[N+]([O-])c1cc(O)c2ncccc2c1 | -57.8 | . | 54.0* | 3.4 | .
COc1ccc(C(=O)CC(=O)C(=O)Nc2cccc(F)c2)cc1 | 4.6 | 6.5 | 18.8 | -0.6 | 13.4
COc1ccc(NC(=S)N(CCC(C)C)C2CCN(C(C)C)CC2)cc1 | 13.9 | 33.4 | 14.8 | -4.3 | 8.0
COc1cc(/C=C2\SC(=S)N(Nc3ccccc3)C2=O)cc(OC)c1OC | -9.1 | 10.8 | 50.6* | 0.8 | -0.1
COc1cccc(NC(=S)NC(=O)c2cncc(Br)c2)c1 | 19.6 | 2.4 | 43.1 | -3.2 | 34.7
CC1N(O)C(c2ccc(Cl)cc2Cl)N(O)C1(C)C (stereo not drawn) | -4.5 | -3.2 | 46.5 | -0.7 | 4.0
O=C(CN1CCN(S(=O)(=O)c2ccc(Br)cc2)CC1)Nc1ccc2c(c1)OCO2 | -18.9 | 8.9 | 7.9 | -3.9 | 61.7*
CC(C)C[C@H](NC(=O)c1nc[nH]c1C(=O)NC(c1ccccc1)c1ccccc1)C(=O)OC(C)(C)C | 4.1 | -8.7 | -6.3 | 0.8 | 2.8
CC(C)(C)CNC(=O)c1ccc2c(c1)S(=O)(=O)c1cc(Cl)ccc1C2=O | -30.6 | -28.2 | -13.1 | 0.6 | -38.7

Screening results (PubChem)
